Data as given in ChEMBL document CHEMBL4334459, “Identification of α-Mangostin as a Potential Inhibitor of Microtubule Affinity Regulating Kinase 4” (J Nat Prod, 2019).
Each block holds one compound with its values, some of them ahead of it. The source made the active and inactive calls. The rule behind the calls is not given here.

Tests used:
HepG2 [1] = experiment: Induction of apoptosis in human HepG2 cells assessed as apoptotic cells at IC50 after 24 hrs by annexin V-FITC/propidium iodide staining based Flow cytometric analysis (reference value: 2.68%); type: functional
HEK293 = experiment: Cytotoxicity against human HEK293 cells assessed as reduction in cell viability upto 50 uM after 48 hrs by MTT assay; type: cell-based; conditions: hek293, 48 h
Method in brief: (§1)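 Cells plated at 9000−10 000 cells/well, grown 24 h, then exposed to 0−50 μM compound for 48 h at 37 °C in 5% CO2, followed by a standard MTT read-out. HEK-293, MCF-7 and HepG2 were kept in DMEM with 10% heat-inactivated FBS and 1% penicillin−streptomycin. Viability is expressed as % of control, mean ± SD, n = 3. Paclitaxel served as positive control.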

[2] = target: T1, MAP/microtubule affinity-regulating kinase 4 (Homo sapiens) (UniProt Q96L34); experiment: Inhibition of recombinant human MARK4 at 10 uM incubated for 2 hrs by [gamma32P]ATP assay
T1 sequence (whole entry): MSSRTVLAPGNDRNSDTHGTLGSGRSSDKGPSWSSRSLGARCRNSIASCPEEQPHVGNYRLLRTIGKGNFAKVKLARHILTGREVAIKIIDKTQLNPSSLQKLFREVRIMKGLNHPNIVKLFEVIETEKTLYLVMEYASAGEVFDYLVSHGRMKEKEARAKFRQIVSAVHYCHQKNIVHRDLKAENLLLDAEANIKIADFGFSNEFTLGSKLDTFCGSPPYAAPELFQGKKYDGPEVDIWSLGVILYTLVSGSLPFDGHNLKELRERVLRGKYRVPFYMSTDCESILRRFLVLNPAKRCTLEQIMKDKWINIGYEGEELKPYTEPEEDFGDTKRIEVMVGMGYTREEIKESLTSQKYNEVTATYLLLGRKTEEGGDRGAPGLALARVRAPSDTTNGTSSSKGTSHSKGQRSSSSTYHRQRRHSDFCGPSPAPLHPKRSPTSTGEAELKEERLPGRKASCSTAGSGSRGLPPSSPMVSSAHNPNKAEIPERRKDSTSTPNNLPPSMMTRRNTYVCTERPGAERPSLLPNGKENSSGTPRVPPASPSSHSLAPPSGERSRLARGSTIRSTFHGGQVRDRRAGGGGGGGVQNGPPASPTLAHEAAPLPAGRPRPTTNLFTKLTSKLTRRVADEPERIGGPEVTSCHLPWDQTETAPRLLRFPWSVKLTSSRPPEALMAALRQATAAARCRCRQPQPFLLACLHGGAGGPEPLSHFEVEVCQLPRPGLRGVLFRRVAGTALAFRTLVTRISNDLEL
Method in brief: (§2)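 Recombinant human MARK4 was incubated 2 h at 37 °C with 1 mM cold ATP plus [γ-32P]ATP (222 TBq mmol−1), with or without compound. Released 32Pi was separated from ATP by TLC, and spots were quantified as % ATP hydrolysis relative to a 100 nM enzyme positive control. Screening was at a single 10 μM; dose-response used 0.5−10 μM.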

[3] = target: T1, MAP/microtubule affinity-regulating kinase 4 (Homo sapiens); experiment: Inhibition of MARK4 in human SH-SY5Y cells assessed as reduction in tau phosphorylation at IC50 after 24 hrs by flow cytometric analysis; type: cell-based
Method in brief: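 SH-SY5Y cells were grown in 1:1 EMEM/F12 with 10% FBS and incubated with IC50 compound. After 24 h, about 1 × 10^6 cells were collected, fixed, and stained with anti-tau primary antibody for 2−3 h at 25 °C. Phospho-tau signal was read by flow cytometry against untreated cells.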

MCF7 [4] = experiment: Antiproliferative activity against human MCF7 cells assessed as reduction in cell viability after 48 hrs by MTT assay; type: functional, cell-based; conditions: MCF7, 48 h; method in brief: as §1
HepG2 [5] = experiment: Antiproliferative activity against human HepG2 cells assessed as reduction in cell viability after 48 hrs by MTT assay; type: functional, cell-based; conditions: HepG2, 48 h; method in brief: as §1
MCF7 [6] = experiment: Induction of cell cycle arrest in human MCF7 cells assessed as accumulation at S phase at IC50 after 24 hrs by propidium iodide staining based Flow cytometric analysis (reference value: 20%); type: functional
MCF7 [7] = experiment: Induction of apoptosis in human MCF7 cells assessed as apoptotic cells at IC50 after 24 hrs by annexin V-FITC/propidium iodide staining based Flow cytometric analysis (reference value: 0.01%); type: functional
[8] = target: T1, MAP/microtubule affinity-regulating kinase 4 (Homo sapiens); experiment: Inhibition of MARK4 in human MCF7 cells assessed as reduction in ROS level at IC50 after 5 to 6 hrs by DCFDA staining using spectroflourimetric analysis; type: cell-based
HepG2 [9] = experiment: Induction of cell cycle arrest in human HepG2 cells assessed as accumulation at G0/G1 phase at IC50 after 24 hrs by propidium iodide staining based Flow cytometric analysis (reference value: 60%); type: functional
MCF7 [10] = experiment: Inhibition of cell migration in human MCF7 cells at IC50 after 48 hrs by phase contrast inverted microscopic based wound healing assay; type: functional
HepG2 [11] = experiment: Induction of apoptosis in human HepG2 cells assessed as viable cells at IC50 after 24 hrs by annexin V-FITC/propidium iodide staining based Flow cytometric analysis (reference value: 97.32%); type: functional
HepG2 [12] = experiment: Induction of cell cycle arrest in human HepG2 cells assessed as accumulation at S phase at IC50 after 24 hrs by propidium iodide staining based Flow cytometric analysis (reference value: 25%); type: functional
MCF7 [13] = experiment: Induction of apoptosis in human MCF7 cells assessed as viable cells at IC50 after 24 hrs by annexin V-FITC/propidium iodide staining based Flow cytometric analysis (reference value: 99.99%); type: functional
[14] = target: T1, MAP/microtubule affinity-regulating kinase 4 (Homo sapiens); experiment: (§3) Inhibition of recombinant human MARK4 incubated for 2 hrs by [gamma32P]ATP assay; method in brief: as §2
[15] = target: T2, MAP/microtubule affinity-regulating kinase 4 (Homo sapiens, UniProt Q96L34); experiment: as §3; method in brief: as §2
T2 sequence (Q96L34 whole entry): T1 sequence (whole entry)

[16] = target: T1, MAP/microtubule affinity-regulating kinase 4 (Homo sapiens); experiment: Inhibition of MARK4 in human HepG2 cells assessed as reduction in ROS level at IC50 after 5 to 6 hrs by DCFDA staining using spectroflourimetric analysis; type: cell-based
MCF7 [17] = experiment: Induction of cell cycle arrest in human MCF7 cells assessed as accumulation at G0/G1 phase at IC50 after 24 hrs by propidium iodide staining based Flow cytometric analysis (reference value: 65%); type: functional
[18] = target: T1, MAP/microtubule affinity-regulating kinase 4 (Homo sapiens); experiment: Binding affinity to recombinant human MARK 4 by fluorescence based Stem-Volme plot analysis
Method in brief: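 Intrinsic fluorescence of recombinant MARK4 (10 μM) was titrated with increasing ligand, using excitation at 280 nm and emission recorded from 300−400 nm. Quenching was fitted to a modified Stern−Volmer equation, log(Fo−F)/F = log Ka + n log[L]. Ka came from the intercept and n from the slope. Three independent triplicate titrations were averaged.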

HepG2 [19] = experiment: Induction of cell cycle arrest in human HepG2 cells assessed as accumulation at S phase at IC50 after 24 hrs by propidium iodide staining based Flow cytometric analysis (reference value: 15%); type: functional
MCF7 [20] = experiment: Induction of cell cycle arrest in human MCF7 cells assessed as accumulation at G2 phase at IC50 after 24 hrs by propidium iodide staining based Flow cytometric analysis (reference value: 15%); type: functional

inhibition [2]: Active
inhibition [3]: Active
IC50 (MCF7 [4]): 9.95 µM
IC50 (HepG2 [5]): 18.6 µM
inhibition [8]: Active
inhibition [14]: Dose-dependent effect
IC50 [15]: 1.77 µM
inhibition [16]: Active
Ka [18]: 5.2 ×10⁷ /M
Compound: COc1c(O)cc2oc3cc(O)c(CC=C(C)C)c(O)c3c(=O)c2c1CC=C(C)C [MANGOSTIN]
Activity (HepG2 [1]): 19.7%
Activity (HEK293): Non-Toxic
Activity (MCF7 [6]): 10%
Activity (MCF7 [7]): 25.9%
Activity (HepG2 [9]): 75%
inhibition (MCF7 [10]): Active
Activity (HepG2 [11]): 80.3%
Activity (HepG2 [12]): 15%
Activity (MCF7 [13]): 74.1%
Activity (MCF7 [17]): 83%
Activity (HepG2 [19]): 10%
Activity (MCF7 [20]): 7%

inhibition [2]: Active
Compound: O=c1oc2c(O)c(O)cc3c(=O)oc4c(O)c(O)cc1c4c23
